Compound activity: PubChem BioAssay, Broad Institute
This excerpt belongs to a sample that is enriched for hits.
GSK3 alpha inh: human GSK-3 alpha kinase inhibition. P49840. inhibition, % at 10 µM. ADP-Glo luminescence, 60 min. AID 2650. 320,000 tested, 0.1% active;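 active = more than half of replicates show inhibition above 20%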;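 also: GST-tagged GSK-3 alpha with peptide substrate and 25 µM ATP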
GSK3beta inhib: human GSK3beta kinase inhibition; 300,000 tested, 0.038% active; GST-GSK3beta kinase, ADP-Glo luminescence, 60 min; stronger effect = lower value; activity score (negative = inhibition), % at 10 µM; P49841;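 active = more than half of replicate wells score below -50%, meaning over 50% inhibition versus plate controls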
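Assay system: GST-tagged human GSK3beta kinase, cell-free; Input: 1.6 ng GSK3beta; Medium: Tris/MgCl2 kinase buffer; Timing: 60 min enzyme reaction, room temperature; Signal: ADP-Glo luminescence quantifying ADP generated by kinase; Evaluation: score relative to plate controls; Benchmarks: DMSO neutral wells and GW8510 at 20 µM as positive.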
CDK5 inh: blocks human CDK5/p35 kinase activity. Q00535+Q15078. Recombinant CDK5/p35, ADP-Glo luminescence, 60 min. inhibition, % at 10 µM. 330,000 tested, 0.01% active;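 active = highest replicate inhibition of at least 50% and at least 75% of replicates reaching 50%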
STK33 kinase inh: blocks human STK33 kinase activity. inhibition, % at 10 µM. 320,000 tested, 0.073% active. purified STK33, MBP phosphorylation, ADP-Glo luminescence. AID 2661;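 active = inhibition at or above 25%, using the most active replicate where run in duplicate; inactive = inhibition below 25%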
Target sequence (Q9BYT3 whole entry, looked up): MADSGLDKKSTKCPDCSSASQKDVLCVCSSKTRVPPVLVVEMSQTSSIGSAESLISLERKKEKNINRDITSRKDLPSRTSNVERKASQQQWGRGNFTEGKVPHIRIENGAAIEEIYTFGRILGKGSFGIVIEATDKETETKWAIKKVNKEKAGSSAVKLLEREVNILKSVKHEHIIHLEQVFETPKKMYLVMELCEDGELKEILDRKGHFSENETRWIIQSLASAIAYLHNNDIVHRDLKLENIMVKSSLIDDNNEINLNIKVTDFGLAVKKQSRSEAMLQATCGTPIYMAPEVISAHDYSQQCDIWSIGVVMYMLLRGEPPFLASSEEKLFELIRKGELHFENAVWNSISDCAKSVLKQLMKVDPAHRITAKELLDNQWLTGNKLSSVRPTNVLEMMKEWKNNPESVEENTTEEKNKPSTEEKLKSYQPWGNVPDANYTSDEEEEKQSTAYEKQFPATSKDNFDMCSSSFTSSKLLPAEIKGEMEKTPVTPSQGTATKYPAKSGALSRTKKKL
Dyrk1A ADPGlo: blocks rat Dyrk1A kinase activity; Q63470; ADP-Glo luminescence, NFATc1 peptide; inhibition, % at 12.5 µM; 310,000 tested, 0.43% active; in the data active = inhibition above about 50%
Numbers stand for hits; . = inactive; / = not tested or not shown.

SMILES	GSK3 alpha inh	GSK3beta inhib	CDK5 inh	STK33 kinase inh	Dyrk1A ADPGlo
Nc1ccccc1C(=O)NCCCN1CCOCC1	.	.	.	.	.
Cc1nn(C)cc1/C=C/C(=O)c1ccc(O)cc1	.	.	.	31	.
OCc1nnn(-c2ccccc2)c1CO	.	.	.	.	.
Cn1c(=O)c2[nH]c(CCCC(=O)O)nc2n(Cc2ccccc2)c1=S	84	-51	.	.	.
c1ccc(Nc2ccnc(Nc3ccccc3)n2)cc1	.	.	.	35.9	.
CCc1c(C)c(C#N)c2nc3ccccc3n2c1NCc1ccccn1	81.4	.	.	.	.
CN(c1ccccc1)C(c1ccc(F)cc1)c1nnnn1C1CCCC1 (stereo unspecified)	.	.	.	.	.
CCOc1ccc2nc3cc(N=Nc4ccc(N)nc4N)ccc3c(N)c2c1	/	/	61.8	/	.
COCCNc1nc(N)c([N+](=O)[O-])c(Nc2ccc(F)cc2)n1	.	.	.	.	.
COc1ccc(C(=O)CNc2cccc(F)c2)cc1	.	.	.	.	.
CCOC1(OCC)N=C(N)C2(C#N)C(c3ccc(NC(C)=O)cc3)C12C#N (stereo unspecified)	60	.	.	.	.
COc1cc(/C=C2\SC(=Nc3ccc(Cl)c(C(=O)O)c3)NC2=O)c(Br)c(Br)c1O	.	.	.	35	65
Cc1sc2ncnc(N3CCC(C(=O)Nc4ccc(OC(F)F)c(Cl)c4)CC3)c2c1C	.	/	.	.	.
CCn1c2ccc(Cl)cc2c2nc3ccccc3nc21	/	.	/	.	/
CCOc1cccc(-c2c(C(=O)N/N=C(\C)c3ccncc3)nnn2-c2nonc2N)c1	68.7	.	.	.	.
CCOc1ccc(S(=O)(=O)N(CC(=O)N/N=C/c2cccs2)c2ccc(C)cc2)cc1	.	.	.	.	.
CCc1nc2sc3c(c2c(=O)n1N)CC(C)(C)OC3	.	.	.	.	.
CCCCOC(=O)c1ccc(NC(=O)C(=O)NCCN(C)C)cc1	.	.	.	.	.
COc1cc(CCNc2ccc3nnc(-c4ccccc4)n3n2)cc(OC)c1OC	.	.	.	.	.
CNS(=O)(=O)c1cccc(C(=O)OCC(=O)Nc2ccc3ccccc3c2)c1	.	/	.	.	/
Cn1c(SCC(=O)Nc2ccccc2O)nnc1-c1ccco1	.	.	.	.	.
CC1(NC(=O)Nc2cc([N+](=O)[O-])ccc2O)CCS(=O)(=O)C1 (stereo unspecified)	.	/	.	.	/
COc1ccc(Nc2nccc(-c3ccc(C#N)cc3)n2)cc1	.	.	55	.	.
CCOC(=O)CC(=O)CSc1ccc2nnc(-c3ccc(F)cc3)n2n1	.	.	.	.	.
C#CCOCCOCCOCCNc1nc(N2CCN(C(=O)CCCCCCCCCCNC(=O)[C@H]([C@@H](C)CC)n3cc(CCCCN=C(N)N)nn3)CC2)nc(N2CCN(C(=O)CCCCCCCCCCNC(=O)[C@H](CCCCN)n3cc(C[C@@H](C)CC)nn3)CC2)n1	.	/	/	30	/
SMILES	GSK3 alpha inh	GSK3beta inhib	CDK5 inh	STK33 kinase inh	Dyrk1A ADPGlo
Nc1nc(NCCCN2CCOCC2)nc(Nc2ccc(F)cc2)c1[N+](=O)[O-]	51	.	.	.	.
O=C1CCNc2cc3ccccc3cc21	.	.	.	.	76
COc1ccc2nc(NC(=O)CN(C)S(=O)(=O)c3cccs3)sc2c1	.	.	.	.	.
COC(=O)c1ccc(COc2ccccc2/C=C/C(=O)c2ccc(OCC(=O)O)cc2)cc1	.	.	.	50	.
COc1ccccc1C(c1c(O)nc(SC)[nH]c1=O)c1c(O)nc(SC)[nH]c1=O	.	.	.	.	.
O=C(COc1ccccc1Cl)Nc1ccc2c(c1)C(=O)NC2=O	.	.	.	.	.
CC(C)(C)C1=NN=C2c3ccccc3C(=O)C21 (stereo unspecified)	.	.	.	30	.
CN(c1ccccc1C(=O)Nc1cccc([N+](=O)[O-])c1)S(=O)(=O)c1ccccc1	.	.	.	.	.
CC(C)CCNc1nc(N)c([N+](=O)[O-])c(NC2CCCCC2)n1	.	.	.	.	.
O=C(COC(=O)CCNS(=O)(=O)c1ccccc1)NC(=O)c1ccccc1	.	.	.	.	.
